Data from ChEMBL document CHEMBL4190234, “Design, synthesis and anticancer activity of new monastrol analogues bearing 1,3,4-oxadiazole moiety” (Eur J Med Chem, 2017).

Tests used:
SK-MEL-28 = experiment: Growth inhibition of human SK-MEL-28 cells at 10 uM incubated for 48 hrs by sulforhodamine B assay relative to control; format: functional; settings: SK-MEL-28, 48 h, read-out: GI
How it was run: (§1)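 NCI single-dose screen: cells grown in RPMI 1640 with 5% FBS and 2 mM L-glutamine, plated at 5,000–40,000 cells/well and preincubated 24 h at 37 °C, 5% CO2. Compounds taken from DMSO stock and tested at final 10 µM for 48 h. Cells fixed with TCA, stained with 0.4% SRB, absorbance read at 515 nm. Percentage growth calculated against untreated controls; controls held DMSO at the same dilution.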

NCI-H522 = experiment: Growth inhibition of human NCI-H522 cells at 10 uM incubated for 48 hrs by sulforhodamine B assay relative to control; format: functional; settings: NCI-H522, 48 h, read-out: GI
How it was run: (§2)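 Single-dose screen at 10 μM final: cells in RPMI 1640, 5% FBS, 2 mM L-glutamine, plated 5,000–40,000/well, preincubated 24 h at 37°C, 5% CO2; drug 48 h; adherent cells fixed with 10% TCA, suspension cells with 16% TCA; SRB stain, absorbance 515 nm; percentage growth versus untreated control, with time-zero plates.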

NCI-H322M = experiment: Growth inhibition of human NCI-H322M cells at 10 uM incubated for 48 hrs by sulforhodamine B assay relative to control; format: functional; settings: read-out: GI; how it was run: as §2
SN12C = experiment: Growth inhibition of human SN12C cells at 10 uM incubated for 48 hrs by sulforhodamine B assay relative to control; format: functional; settings: read-out: GI; how it was run: as §1
HOP-92 = experiment: Growth inhibition of human HOP92 cells at 10 uM incubated for 48 hrs by sulforhodamine B assay relative to control; format: functional; settings: HOP-92, 48 h, read-out: GI; how it was run: as §2
T47D = experiment: Growth inhibition of human T47D cells at 10 uM incubated for 48 hrs by sulforhodamine B assay relative to control; format: functional; settings: read-out: GI; how it was run: as §1
OVCAR-8 = experiment: Growth inhibition of human OVCAR8 cells at 10 uM incubated for 48 hrs by sulforhodamine B assay relative to control; format: functional; settings: OVCAR-8, 48 h, read-out: GI; how it was run: as §2
SF-268 = experiment: Growth inhibition of human SF268 cells at 10 uM incubated for 48 hrs by sulforhodamine B assay relative to control; format: functional; settings: SF-268, 48 h, read-out: GI; how it was run: as §1
EKVX = experiment: Growth inhibition of human EKVX cells at 10 uM incubated for 48 hrs by sulforhodamine B assay relative to control; format: functional; settings: read-out: GI; how it was run: as §2
SK-OV-3 = experiment: Growth inhibition of human SKOV3 cells at 10 uM incubated for 48 hrs by sulforhodamine B assay relative to control; format: functional; settings: SK-OV-3, 48 h, read-out: GI; how it was run: as §1
NCI-H23 = experiment: Growth inhibition of human NCI-H23 cells at 10 uM incubated for 48 hrs by sulforhodamine B assay relative to control; format: functional; settings: NCI-H23, 48 h, read-out: GI; how it was run: as §2
A549 = experiment: Growth inhibition of human A549/ATCC cells at 10 uM incubated for 48 hrs by sulforhodamine B assay relative to control; format: functional; settings: A549, 48 h, read-out: GI; how it was run: as §2
HT-29 = experiment: Growth inhibition of human HT-29 cells at 10 uM incubated for 48 hrs by sulforhodamine B assay relative to control; format: functional; settings: HT-29, 48 h, read-out: GI; how it was run: as §2
HCT-15 = experiment: Growth inhibition of human HCT15 cells at 10 uM incubated for 48 hrs by sulforhodamine B assay relative to control; format: functional; settings: HCT-15, 48 h, read-out: GI; how it was run: as §2
OVCAR-3 = experiment: Growth inhibition of human OVCAR3 cells at 10 uM incubated for 48 hrs by sulforhodamine B assay relative to control; format: functional; settings: OVCAR-3, 48 h, read-out: GI; how it was run: as §2
SW-620 = experiment: Growth inhibition of human SW620 cells at 10 uM incubated for 48 hrs by sulforhodamine B assay relative to control; format: functional; settings: SW-620, 48 h, read-out: GI; how it was run: as §1
SF-295 = experiment: Growth inhibition of human SF295 cells at 10 uM incubated for 48 hrs by sulforhodamine B assay relative to control; format: functional; settings: SF-295, 48 h, read-out: GI; how it was run: as §1
M14 = experiment: Growth inhibition of human M14 cells at 10 uM incubated for 48 hrs by sulforhodamine B assay relative to control; format: functional; settings: M14, 48 h, read-out: GI; how it was run: as §2
ACHN = experiment: Growth inhibition of human ACHN cells at 10 uM incubated for 48 hrs by sulforhodamine B assay relative to control; format: functional; settings: read-out: GI; how it was run: as §2
UO-31 = experiment: Growth inhibition of human UO31 cells at 10 uM incubated for 48 hrs by sulforhodamine B assay relative to control; format: functional; settings: UO-31, 48 h, read-out: GI; how it was run: as §1
HL-60(TB) [1] = experiment: Growth inhibition of human HL-60(TB) cells at 10 uM incubated for 48 hrs by sulforhodamine B assay relative to control; format: functional; settings: HL-60, 48 h, read-out: GI
How it was run: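 Single dose of 10 µM in the NCI ~60-line panel. Cells grown in RPMI 1640 with 5% FBS and 2 mM L-glutamine, plated and pre-incubated 24 h, then exposed 48 h at 37°C under 5% CO2. Suspension cells fixed with TCA (16% final) and stained with sulforhodamine B, A515 read. Reported as percent growth versus untreated control and as GI%.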

MOLT-4 = experiment: Growth inhibition of human MOLT4 cells at 10 uM incubated for 48 hrs by sulforhodamine B assay relative to control; format: functional; settings: MOLT-4, 48 h, read-out: GI; how it was run: as §2
CCRF-CEM = experiment: Growth inhibition of human CCRF-CEM cells at 10 uM incubated for 48 hrs by sulforhodamine B assay relative to control; format: functional; settings: read-out: GI; how it was run: as §2
IGROV-1 = experiment: Growth inhibition of human IGROV1 cells at 10 uM incubated for 48 hrs by sulforhodamine B assay relative to control; format: functional; settings: IGROV-1, 48 h, read-out: GI; how it was run: as §2
SF-539 = experiment: Growth inhibition of human SF539 cells at 10 uM incubated for 48 hrs by sulforhodamine B assay relative to control; format: functional; settings: SF-539, 48 h, read-out: GI; how it was run: as §1
RXF 393 = experiment: Growth inhibition of human RXF393 cells at 10 uM incubated for 48 hrs by sulforhodamine B assay relative to control; format: functional; settings: RXF 393, 48 h, read-out: GI; how it was run: as §2
NCI-H226 = experiment: Growth inhibition of human NCI-H226 cells at 10 uM incubated for 48 hrs by sulforhodamine B assay relative to control; format: functional; settings: NCI-H226, 48 h, read-out: GI; how it was run: as §2
BT-549 = experiment: Growth inhibition of human BT549 cells at 10 uM incubated for 48 hrs by sulforhodamine B assay relative to control; format: functional; settings: BT-549, 48 h, read-out: GI; how it was run: as §2
HL-60(TB) [2] = experiment: Growth inhibition of human HL-60(TB) cells incubated for 24 hrs by MTT assay; format: functional, cell-based; settings: HL-60, 24 h
How it was run: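 Cells at 1.2-1.8×10^4 cells/ml in DMEM with 10% FBS, 10 µg/ml insulin and 1% penicillin/streptomycin, plated overnight at 37°C. Serial 10-fold dilutions added to 0.01–100 µM final, medium as negative control, 24 h. MTT (5 mg/ml) added for 4 h, formazan dissolved in acid-isopropanol, A490 read. Eight separate experiments; percent viable cells used to derive IC50.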

Row | Compound | inhibition of growth at 10 µM (SK-MEL-28) [%] | inhibition of growth at 10 µM (NCI-H522) [%] | inhibition of growth at 10 µM (NCI-H322M) [%] | inhibition of growth at 10 µM (SN12C) [%] | inhibition of growth at 10 µM (HOP-92) [%] | inhibition of growth at 10 µM (T47D) [%] | inhibition of growth at 10 µM (OVCAR-8) [%] | inhibition of growth at 10 µM (SF-268) [%] | inhibition of growth at 10 µM (EKVX) [%] | inhibition of growth at 10 µM (SK-OV-3) [%] | inhibition of growth at 10 µM (NCI-H23) [%] | inhibition of growth at 10 µM (A549) [%] | inhibition of growth at 10 µM (HT-29) [%] | inhibition of growth at 10 µM (HCT-15) [%] | inhibition of growth at 10 µM (OVCAR-3) [%] | inhibition of growth at 10 µM (SW-620) [%] | inhibition of growth at 10 µM (SF-295) [%] | inhibition of growth at 10 µM (M14) [%] | inhibition of growth at 10 µM (ACHN) [%] | inhibition of growth at 10 µM (UO-31) [%] | also measured
1 | CCOC(=O)C1=C(C)NC(SCc2nnc(-c3ccc(OC)cc3)o2)=NC1c1ccc(F)cc1 (configuration not stated) | < 10 | 26.5 | < 10 | < 10 | 21.4 | 33.3 | < 10 | < 10 | < 10 | 14.2 | < 10 | 12.7 | < 10 | < 10 | < 10 | < 10 | < 10 | < 10 | < 10 | 21.7 | inhibition of growth at 10 µM (HL-60(TB) [1]): 12%; inhibition of growth at 10 µM (MOLT-4): < 10%; inhibition of growth at 10 µM (CCRF-CEM): 15.3%; inhibition of growth at 10 µM (IGROV-1): < 10%; inhibition of growth at 10 µM (SF-539): < 10%; inhibition of growth at 10 µM (RXF 393): 14.5%; inhibition of growth at 10 µM (NCI-H226): 10.4%; inhibition of growth at 10 µM (BT-549): < 10%
2 | CCOC(=O)C1=C(C)NC(SCc2nnc(-c3ccc(Cl)cc3)o2)=NC1c1ccc(OC)cc1 (configuration not stated) | < 10 | < 10 | < 10 | < 10 | 17.6 | 15.2 | < 10 | < 10 | < 10 | < 10 | < 10 | 11.5 | < 10 | < 10 | < 10 | < 10 | < 10 | < 10 | < 10 | 20.3 | inhibition of growth at 10 µM (HL-60(TB) [1]): < 10%; inhibition of growth at 10 µM (MOLT-4): < 10%; inhibition of growth at 10 µM (CCRF-CEM): 12.9%; inhibition of growth at 10 µM (IGROV-1): 17.8%; inhibition of growth at 10 µM (SF-539): < 10%; inhibition of growth at 10 µM (RXF 393): < 10%; inhibition of growth at 10 µM (NCI-H226): 11.8%; inhibition of growth at 10 µM (BT-549): 16.9%
3 | CCOC(=O)C1=C(C)NC(SCc2nnc(-c3ccc(Cl)cc3)o2)=NC1c1ccc(Br)cc1 (configuration not stated) | 18.7 | 32.4 | 13.6 | < 10 | 42.2 | 52 | 27.3 | 13.3 | 28.7 | 18 | 24.3 | 37.6 | 21.3 | 34.9 | 22.5 | < 10 | 26.4 | 26 | 30.3 | 47.6 | IC50 (HL-60(TB) [2]): 143 nM; inhibition of growth at 10 µM (HL-60(TB) [1]): 77.5%; inhibition of growth at 10 µM (MOLT-4): 91.7%; inhibition of growth at 10 µM (CCRF-CEM): 56.6%; inhibition of growth at 10 µM (IGROV-1): 34.5%; inhibition of growth at 10 µM (SF-539): 11.3%; inhibition of growth at 10 µM (RXF 393): 25%; inhibition of growth at 10 µM (NCI-H226): 21.1%; inhibition of growth at 10 µM (BT-549): 20.2%
4 | CCOC(=O)C1=C(C)NC(SCc2nnc(-c3ccc(Cl)cc3)o2)=NC1c1ccc(Cl)cc1 (configuration not stated) | 20.2 | 31.1 | 17.7 | < 10 | 35.9 | 50.1 | 25.2 | 14 | 19.9 | 17.4 | 21.2 | 31 | 24.8 | 32.4 | 29.2 | 14.1 | 25.9 | 30.7 | 35.9 | 51.3 | IC50 (HL-60(TB) [2]): 103 nM; inhibition of growth at 10 µM (HL-60(TB) [1]): 78.6%; inhibition of growth at 10 µM (MOLT-4): 93%; inhibition of growth at 10 µM (CCRF-CEM): 60.3%; inhibition of growth at 10 µM (IGROV-1): 37.7%; inhibition of growth at 10 µM (SF-539): 12.3%; inhibition of growth at 10 µM (RXF 393): 32.3%; inhibition of growth at 10 µM (NCI-H226): 30.1%; inhibition of growth at 10 µM (BT-549): 24.7%
5 | CCOC(=O)C1=C(C)NC(SCc2nnc(-c3ccc(C)cc3)o2)=NC1c1ccc(F)cc1 (configuration not stated) | < 10 | 22.4 | 10.3 | 19.9 | 37 | 32.6 | 17.8 | < 10 | < 10 | < 10 | < 10 | 17.3 | 12.4 | 11.3 | < 10 | < 10 | 12.1 | < 10 | 19 | < 10 | inhibition of growth at 10 µM (HL-60(TB) [1]): 25.2%; inhibition of growth at 10 µM (MOLT-4): 21.6%; inhibition of growth at 10 µM (CCRF-CEM): 14.1%; inhibition of growth at 10 µM (IGROV-1): 13.9%; inhibition of growth at 10 µM (SF-539): < 10%; inhibition of growth at 10 µM (RXF 393): < 10%; inhibition of growth at 10 µM (NCI-H226): 10.1%; inhibition of growth at 10 µM (BT-549): 12.8%
